Active and inactive are the calls of the source. The calls are words filed in the database; no cut-off is given here.
How the values were obtained:
L1210 [1] = experiment: Cytotoxicity against mouse L1210 cells after 48 hrs by Coulter counting method; assay type: functional, cell-based; conditions: L1210, 48 h
In short: (§1)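 (5–7.5) × 10⁴ tumour cells per well with test compound. Proliferation ran 48 h for L1210 and 72 h for CEM and HeLa, at 37 °C in humidified CO₂. Cells counted in a Coulter counter. IC50 taken as the concentration that inhibited cell proliferation by 50%.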

CCRF-CEM = experiment: Cytotoxicity against human CEM cells after 72 hrs by Coulter counting method; assay type: cell-based; in short: as §1
HeLa [2] = experiment: Cytotoxicity against human HeLa cells after 72 hrs by Coulter counting method; assay type: functional, cell-based; in short: as §1
REH [3] = experiment: Induction of apoptosis in human REH cells assessed as early apoptotic cells at 1 uM after 48 hrs using propidium iodide/annexin-V by flow cytometry (reference value: 16.2 %); assay type: functional
In short: (§2)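 REH cells given 1 μM compound for 48 h alongside DMSO controls. Harvested, washed in PBS, resuspended in binding buffer (10 mM HEPES pH 7.4, 144 mM NaCl, 25 mM CaCl₂).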

REH [4] = experiment: Induction of apoptosis in human REH cells assessed as ROS production at 1 uM after 30 mins using H2DCFDA by flow cytometry (reference value: 0.11%); assay type: functional
HeLa [5] = experiment: Ratio of melphalan IC50 to compound IC50 for human HeLa cells after 48 to 72 hrs by Coulter counter cell counting
REH [6] = experiment: Induction of apoptosis in human REH cells assessed as necrotic cells at 1 uM after 48 hrs using propidium iodide/annexin-V by flow cytometry (reference value: 2.5 %); assay type: functional; in short: as §2
REH [7] = experiment: Induction of apoptosis in human REH cells assessed as loss of mitochodrial membrane potential at 0.5 to 1 uM after 48 hrs using JC-1 staining by flow cytometry; assay type: functional, cell-based
In short: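 REH cells exposed to 0.5 or 1 μM compound for 48 h, then incubated with 0.5 μM JC-1 for 20 min at 37 °C, washed and read by flow cytometry. Green-to-red fluorescence ratio reported. 2,4-DNP as positive control, DMSO-treated cells as controls. Two independent experiments.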

REH [8] = experiment: Induction of apoptosis in human REH cells assessed as ROS production at 1 uM after 5 mins using H2DCFDA by flow cytometry (reference value: 0.11%); assay type: functional
L1210 [9] = experiment: Ratio of melphalan IC50 to compound IC50 for mouse L1210 cells after 48 to 72 hrs by Coulter counter cell counting
REH [10] = experiment: Effect on cell cycle progression in human REH cells at 0.1 to 1 uM after 48 hrs using propidium iodide by flow cytometry; assay type: functional, cell-based
In short: (§3)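 REH cells (0.5 × 10⁵ cells/ml) precultured 24 h, then exposed to 0, 0.1, 0.5 or 1 μM compound for 48 h. Harvested, fixed in 70% chilled ethanol, stained with propidium iodide, analysed by flow cytometry, at least 10,000 cells per sample. Phase distribution from histograms, two independent experiments.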

[11] = Ratio of melphalan IC50 to compound IC50 for human CEM cells after 48 to 72 hrs by Coulter counter cell counting; conditions: CCRF-CEM (CEM) cells
REH [12] = experiment: Cell cycle arrest in human REH cells assessed as accumulation at sub-G1 phase at 0.1 to 1 uM after 48 hrs using propidium iodide by flow cytometry; assay type: functional, cell-based; in short: as §3
REH [13] = experiment: Induction of apoptosis in human REH cells assessed as ROS production at 1 uM after 60 mins using H2DCFDA by flow cytometry (reference value: 0.11%); assay type: functional
REH [14] = experiment: Induction of apoptosis in human REH cells assessed as ROS production at 1 uM after 5 to 60 mins using H2DCFDA by flow cytometry (reference value: 0.11%); assay type: functional
K562 = experiment: Cytotoxicity against human K562 cells after 48 to 72 hrs; assay type: functional, cell-based
In short: (§4)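 REH and K562 cells at 0.5 × 10⁵ cells/ml, given 0–10 μM compound, with a DMSO vehicle control. Read at 48 and 72 h by trypan blue dye exclusion (cells precultured 24 h before dosing) and by MTT. Three independent experiments, MTT in duplicate.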

REH [15] = experiment: Induction of apoptosis in human REH cells assessed as viable cells at 1 uM after 48 hrs using propidium iodide/annexin-V by flow cytometry (reference value: 72.6 %); assay type: functional; conditions: read-out: Activity; in short: as §2
REH [16] = experiment: Induction of apoptosis in human REH cells assessed as late apoptotic cells at 1 uM after 48 hrs using propidium iodide/annexin-V by flow cytometry (reference value: 8.7 %); assay type: functional; in short: as §2
REH [17] = experiment: Cell cycle arrest in human REH cells at 0.1 to 1 uM after 48 hrs using propidium iodide by flow cytometry; assay type: functional, cell-based; in short: as §3
REH [18] = experiment: Induction of apoptosis in human REH cells assessed as DNA fragmentation at 0.5 uM after 48 hrs by agarose gel electrophoresis; assay type: functional, cell-based
In short: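 REH cells given 0, 0.1, 0.5, 1 and 5 μM for 48 h, DMSO vehicle control. Cells lysed in Triton X-100/proteinase K buffer at 55 °C for 5 h, then RNase (50 μg/ml) 1 h at 37 °C. DNA precipitated with sodium acetate/isopropanol and run on 2% agarose at 50 V for 3 h.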

REH [19] = experiment: Induction of apoptosis in human REH cells assessed as ROS production at 1 uM after 15 mins using H2DCFDA by flow cytometry (reference value: 0.11%); assay type: functional
REH [20] = experiment: Cytotoxicity against human REH cells after 48 to 72 hrs; assay type: functional, cell-based; in short: as §4
REH [21] = experiment: Cytotoxicity against human REH cells at 0.5 uM after 48 hrs using ethidium bromide staining by live-dead assay relative to 293T cells; assay type: functional
In short: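 REH and 293T cells seeded at 1 × 10^5/ml, exposed to 0.5 μM compound for 48 h; DMSO vehicle control. Harvested cells stained with ethidium bromide (5 μg/ml), which enters membrane-compromised dead cells, and dead fraction quantified by flow cytometry. REH cultured in RPMI1640, 293T in DMEM, both with 10% FBS, penicillin/streptomycin, 37 °C, 5% CO2.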

| SMILES | IC50 (L1210 [1]) [µM] | IC50 (CCRF-CEM) [µM] | IC50 (HeLa [2]) [µM] | other results |
| --- | --- | --- | --- | --- |
| Clc1ccc(Cc2nn3c(Br)c(-c4ccccc4)nc3s2)cc1 | > 250 | > 250 | > 250 | – |
| N#CSc1c(-c2ccc(Cl)cc2Cl)nc2sc(Cc3ccc(Cl)cc3)nn12 | 49 | 46 | 18 | – |
| Cc1ccc(-c2cn3nc(Cc4ccc(Cl)cc4)sc3n2)cc1 | > 250 | > 250 | > 250 | – |
| Clc1ccc(Cc2nn3c(Br)c(-c4ccc(Br)cc4)nc3s2)cc1 | > 250 | 238 | 188 | – |
| COc1ccc(-c2nc3sc(Cc4ccc(Cl)cc4)nn3c2Br)cc1 | 63 | 58 | 66 | – |
| O=Cc1c(-c2ccc(Br)cc2)nc2sc(Cc3ccc(Cl)cc3)nn12 | 4.6 | 4 | 4.2 | – |
| N#CSc1c(-c2ccc(Cl)cc2)nc2sc(Cc3ccc(Cl)cc3)nn12 | 49 | 30 | 20 | – |
| O=[N+]([O-])c1ccc(-c2nc3sc(Cc4ccc(Cl)cc4)nn3c2Br)cc1 | 94 | 73 | > 250 | – |
| N#CSc1c(-c2ccc(Br)cc2)nc2sc(Cc3ccc(Cl)cc3)nn12 | 81 | 61 | 22 | – |
| Cc1ccc(-c2nc3sc(Cc4ccc(Cl)cc4)nn3c2SC#N)cc1 | 32 | 22 | 22 | – |
| Cc1ccc(-c2nc3sc(Cc4ccc(Cl)cc4)nn3c2C=O)cc1 | 23 | 17 | 21 | – |
| O=Cc1c(-c2ccccc2)nc2sc(Cc3ccc(Cl)cc3)nn12 | 20 | 22 | 45 | – |
| Cc1ccc(-c2nc3sc(Cc4ccc(Cl)cc4)nn3c2Br)cc1 | > 250 | > 250 | > 250 | – |
| Clc1ccc(Cc2nn3cc(-c4ccc(Cl)cc4Cl)nc3s2)cc1 | 247 | > 250 | 109 | – |
| Clc1ccc(Cc2nn3cc(-c4ccc(Br)cc4)nc3s2)cc1 | > 250 | > 250 | > 250 | – |
| O=Cc1c(-c2cc3ccccc3oc2=O)nc2sc(Cc3ccc(Cl)cc3)nn12 | 0.89 | 0.75 | 0.9 | Activity (REH [3]): 21.5%; Activity (REH [4]): 0.13%; Ratio IC50 (HeLa [5]): 3; Activity (REH [6]): 9.1%; Activity (REH [7]): Active; Activity (REH [8]): 0.16%; Ratio IC50 (L1210 [9]): 3; Activity (REH [10]): inactive; selectivity ratio [11]: 3; Activity (REH [12]): Active; Activity (REH [13]): 0.16%; Activity (REH [14]): 36.99%; IC50 (K562): 0.9 µM; viability at 1 µM (REH [15]): 54.8%; Activity (REH [16]): 14.6%; Activity (REH [17]): inactive; Activity (REH [18]): Active; Activity (REH [19]): 0.12%; IC50 (REH [20]): 0.67 µM; fold change (FC) (REH [21]): 6 |
| O=c1oc2ccccc2cc1-c1cn2nc(Cc3ccc(Cl)cc3)sc2n1 | > 10 | > 10 | > 10 | – |
| O=[N+]([O-])c1ccc(-c2cn3nc(Cc4ccc(Cl)cc4)sc3n2)cc1 | 214 | > 250 | > 250 | – |
| Fc1ccc(-c2nc3sc(Cc4ccc(Cl)cc4)nn3c2Br)cc1 | > 250 | > 250 | > 250 | – |

| SMILES | IC50 (L1210 [1]) [µM] | IC50 (CCRF-CEM) [µM] | IC50 (HeLa [2]) [µM] | other results |
| --- | --- | --- | --- | --- |
| Clc1ccc(Cc2nn3c(Br)c(-c4ccc(Cl)cc4)nc3s2)cc1 | > 250 | > 250 | > 250 | – |
| Clc1ccc(Cc2nn3c(Br)c(-c4ccc(Cl)cc4Cl)nc3s2)cc1 | 31 | 106 | 118 | – |
| O=Cc1c(-c2ccc(Cl)cc2)nc2sc(Cc3ccc(Cl)cc3)nn12 | 15 | 5.8 | 16 | – |
| N#CSc1c(-c2ccc(F)cc2)nc2sc(Cc3ccc(Cl)cc3)nn12 | 23 | 24 | 20 | – |
| N[C@@H](Cc1ccc(N(CCCl)CCCl)cc1)C(=O)O [MELPHALAN] | – | 1.4 | – | – |
| COc1ccc(-c2nc3sc(Cc4ccc(Cl)cc4)nn3c2C=O)cc1 | 5.3 | 3.8 | 6 | – |
| O=Cc1c(-c2ccc(F)cc2)nc2sc(Cc3ccc(Cl)cc3)nn12 | 20 | 17 | 20 | – |
| N#CSc1c(-c2cc3ccccc3oc2=O)nc2sc(Cc3ccc(Cl)cc3)nn12 | 1.3 | 1.4 | 1 | IC50 (K562): 3.1 µM; IC50 (REH [20]): 6.2 µM |
| N#CSc1c(-c2ccccc2)nc2sc(Cc3ccc(Cl)cc3)nn12 | 24 | 14 | 12 | – |
| Fc1ccc(-c2cn3nc(Cc4ccc(Cl)cc4)sc3n2)cc1 | > 250 | > 250 | > 250 | – |
| COc1ccc(-c2cn3nc(Cc4ccc(Cl)cc4)sc3n2)cc1 | 38 | > 250 | > 250 | – |
| c1ccc([C@H]2CN3CCSC3=N2)cc1 [LEVAMISOLE] | 206 | > 250 | 250 | – |
| O=c1oc2ccccc2cc1-c1nc2sc(Cc3ccc(Cl)cc3)nn2c1Br | 5.2 | 3.7 | 4.5 | – |
| N#CSc1c(-c2ccc([N+](=O)[O-])cc2)nc2sc(Cc3ccc(Cl)cc3)nn12 | 50 | 20 | 16 | – |
| O=Cc1c(-c2ccc([N+](=O)[O-])cc2)nc2sc(Cc3ccc(Cl)cc3)nn12 | 15 | 13 | 17 | – |
| COc1ccc(-c2nc3sc(Cc4ccc(Cl)cc4)nn3c2SC#N)cc1 | 16 | 10 | 9 | – |
| O=Cc1c(-c2ccc(Cl)cc2Cl)nc2sc(Cc3ccc(Cl)cc3)nn12 | 82 | 79 | 64 | – |
| Clc1ccc(Cc2nn3cc(-c4ccc(Cl)cc4)nc3s2)cc1 | > 250 | > 250 | 95 | – |
| Clc1ccc(Cc2nn3cc(-c4ccccc4)nc3s2)cc1 | > 250 | > 250 | > 250 | – |

— ChEMBL document CHEMBL3351601, “2-(4-Chlorobenzyl)-6-arylimidazo[2,1-b][1,3,4]thiadiazoles: synthesis, cytotoxic activity and mechanism of action” (Eur J Med Chem, 2014)
